Converted amounts (≈) assume the structure as drawn.
Legend:
Staphylococcus aureus [1] = assay: Inhibition of NorA-mediated efflux in Staphylococcus aureus K2361; format: functional, organism-based
Staphylococcus aureus [2] = assay: Inhibition of MepA-mediated efflux in Staphylococcus aureus K2886; format: functional, organism-based
Summary of the method: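 Efflux from MepA-overexpressing S. aureus K2886, done in duplicate. Reported as mean total efflux over a 5 min time course.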

Staphylococcus aureus [3] = assay: Antimicrobial activity against Staphylococcus aureus K1902; format: functional
Staphylococcus aureus [4] = assay: Antimicrobial activity against Staphylococcus aureus K2361 over expressing NorA efflux pump; format: functional
Staphylococcus aureus [5] = assay: Antimicrobial activity against Staphylococcus aureus K2885; format: functional
Staphylococcus aureus [6] = assay: Antimicrobial activity against Staphylococcus aureus K2886 over expressing MepA efflux pump; format: functional
Pseudomonas aeruginosa [7] = assay: Antimicrobial activity against Pseudomonas aeruginosa K3082; format: functional
Pseudomonas aeruginosa [8] = assay: Antimicrobial activity against Pseudomonas aeruginosa K2184 over expressing MexB efflux pump; format: functional
Escherichia coli [9] = assay: Antimicrobial activity against Escherichia coli K2201; format: functional
Staphylococcus aureus [10] = assay: Inhibition of NorA efflux pump in Staphylococcus aureus K2361 at 0.50 assessed as fold reduction in ethidium bromide minimum inhibitory concentration; format: functional; parameters: concentration or dose not given beside the values
Staphylococcus aureus [11] = assay: Inhibition of NorA efflux pump in Staphylococcus aureus K2361 at 1.58 uM MIC assessed as fold reduction in ethidium bromide minimum inhibitory concentration; format: functional
Staphylococcus aureus [12] = assay: Inhibition of MepA efflux pump in Staphylococcus aureus K2886 at 1.58 uM MIC assessed as fold reduction in ethidium bromide minimum inhibitory concentration; format: functional
Escherichia coli [13] = assay: Antimicrobial activity against Escherichia coli K2203 over expressing AcrB efflux pump
Staphylococcus aureus [14] = assay: Inhibition of MepA efflux pump in Staphylococcus aureus K2886 at 1/2 MIC assessed as fold reduction in ethidium bromide minimum inhibitory concentration
Staphylococcus aureus [15] = assay: Inhibition of MepA efflux pump in Staphylococcus aureus K2886 at 0.50 uM assessed as fold reduction in ethidium bromide minimum inhibitory concentration; format: functional
Staphylococcus aureus [16] = assay: Inhibition of NorA efflux pump in Staphylococcus aureus K2361 at 8.21 uM MIC assessed as fold reduction in ethidium bromide minimum inhibitory concentration; format: functional
Staphylococcus aureus [17] = assay: Inhibition of MepA efflux pump in Staphylococcus aureus K2886 at 4.1 uM MIC assessed as fold reduction in ethidium bromide minimum inhibitory concentration; format: functional
Staphylococcus aureus [18] = assay: Inhibition of NorA efflux pump in Staphylococcus aureus K2361 at 8.32 uM assessed as fold reduction in ethidium bromide minimum inhibitory concentration; format: functional
Staphylococcus aureus [19] = assay: Inhibition of MepA efflux pump in Staphylococcus aureus K2886 at 4.16 uM assessed as fold reduction in ethidium bromide minimum inhibitory concentration; format: functional
Staphylococcus aureus [20] = assay: Inhibition of NorA efflux pump in Staphylococcus aureus K2361 at 0.79 uM MIC assessed as fold reduction in ethidium bromide minimum inhibitory concentration; format: functional
Summary of the method: (§1)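 Ethidium bromide MIC was determined for the pump-expressing S. aureus strain, alone and with the efflux inhibitor added at 1/4 or 1/2 of the inhibitor's own MIC against that strain. Potentiation is expressed as fold lowering of the ethidium bromide MIC. Parent strains SA-K1902 and SA-K2885 were tested in the same way at 1/2 MIC.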

Staphylococcus aureus [21] = assay: Inhibition of MepA efflux pump in Staphylococcus aureus K2886 at 0.39 uM assessed as fold reduction in ethidium bromide minimum inhibitory concentration; format: functional; summary of the method: as §1

Row | IC50 (Staphylococcus aureus [1]) | IC50 (Staphylococcus aureus [2]) | MIC (Staphylococcus aureus [3]) | MIC (Staphylococcus aureus [4]) | MIC (Staphylococcus aureus [5]) | MIC (Staphylococcus aureus [6]) | MIC (Pseudomonas aeruginosa [7]) | MIC (Pseudomonas aeruginosa [8]) | MIC (Escherichia coli [9]) | SMILES | Fold change (Staphylococcus aureus [10]) | also measured
1 | > 50 µM | – | – | – | – | – | – | – | – | c1ccc(SC[C@H]2CCCNC2)cc1 | – | –
2 | > 50 µM | – | – | – | – | – | – | – | – | c1ccc(OC[C@H]2CCCNC2)cc1 | – | –
3 | > 50 µM | – | – | – | – | – | – | – | – | c1ccc(NC[C@H]2CCCNC2)cc1 | – | –
4 | < 10 µM | 20 µM | 25 µg/mL (≈ 63.3 µM) | 25 µg/mL (≈ 63.3 µM) | 25 µg/mL (≈ 63.3 µM) | 25 µg/mL (≈ 63.3 µM) | 100 µg/mL (≈ 253 µM) | 100 µg/mL (≈ 253 µM) | 100 µg/mL (≈ 253 µM) | Fc1ccc([C@@H]2CCNC[C@H]2/C=C/c2cc(Br)ccc2Cl)cc1 | 64 | Fold change (Staphylococcus aureus [11]): 16; Fold change (Staphylococcus aureus [12]): 4; MIC (Escherichia coli [13]): 100 µg/mL (≈ 253 µM); Fold change (Staphylococcus aureus [14]): >32
5 | 40 µM | < 10 µM | 100 µg/mL (≈ 328 µM) | > 100 µg/mL | 100 µg/mL (≈ 328 µM) | > 100 µg/mL | 100 µg/mL (≈ 328 µM) | 100 µg/mL (≈ 328 µM) | 100 µg/mL (≈ 328 µM) | Clc1ccc(Br)cc1OC[C@H]1CCCNC1 | 64 | Fold change (Staphylococcus aureus [15]): 8; Fold change (Staphylococcus aureus [16]): 16; Fold change (Staphylococcus aureus [17]): 2
6 | 45 µM | < 10 µM | 100 µg/mL (≈ 333 µM) | 100 µg/mL (≈ 333 µM) | 100 µg/mL (≈ 333 µM) | 50 µg/mL (≈ 166 µM) | 100 µg/mL (≈ 333 µM) | 100 µg/mL (≈ 333 µM) | 50 µg/mL (≈ 166 µM) | Clc1ccc(Br)cc1/C=C/[C@H]1CCCNC1 | >128 | Fold change (Staphylococcus aureus [18]): 64; Fold change (Staphylococcus aureus [19]): 4; MIC (Escherichia coli [13]): 100 µg/mL (≈ 333 µM); Fold change (Staphylococcus aureus [14]): 16
7 | > 50 µM | – | – | – | – | – | – | – | – | COc1ccc(OC[C@H]2CCCNC2)cc1 | – | –

Row | SMILES | IC50 (Staphylococcus aureus [1]) | IC50 (Staphylococcus aureus [2]) | MIC (Staphylococcus aureus [3]) | MIC (Staphylococcus aureus [4]) | MIC (Staphylococcus aureus [5]) | MIC (Staphylococcus aureus [6]) | MIC (Pseudomonas aeruginosa [7]) | MIC (Pseudomonas aeruginosa [8]) | MIC (Escherichia coli [9]) | Fold change (Staphylococcus aureus [10]) | also measured
8 | Fc1ccc([C@@H]2CCNC[C@H]2CNc2ccccc2)cc1 | > 50 µM | – | – | – | – | – | – | – | – | – | –
9 | Fc1ccc([C@@H]2CCNC[C@H]2COc2ccccc2)cc1 | 22 µM | – | – | – | – | – | – | – | – | – | –
10 | Fc1ccc([C@@H]2CCNC[C@H]2CSc2ccccc2)cc1 | 18 µM | – | – | – | – | – | – | – | – | – | –
11 | Fc1ccc([C@@H]2CCNC[C@H]2COc2cc(Br)ccc2Cl)cc1 | < 10 µM | 13 µM | 12.5 µg/mL (≈ 31.4 µM) | 12.5 µg/mL (≈ 31.4 µM) | 6.25 µg/mL (≈ 15.7 µM) | 6.25 µg/mL (≈ 15.7 µM) | 100 µg/mL (≈ 251 µM) | 100 µg/mL (≈ 251 µM) | 25 µg/mL (≈ 62.7 µM) | 32 | Fold change (Staphylococcus aureus [20]): 4; Fold change (Staphylococcus aureus [21]): 4; MIC (Escherichia coli [13]): 50 µg/mL (≈ 125 µM); Fold change (Staphylococcus aureus [14]): 8
12 | Fc1ccc([C@@H]2CCNC[C@H]2COc2ccc3c(c2)OCO3)cc1 [PAROXETINE] | 15 µM | < 10 µM | – | – | – | – | – | – | – | – | –

Source: ChEMBL document CHEMBL1141490, “Synthesis and evaluation of PSSRI-based inhibitors of Staphylococcus aureus multidrug efflux pumps” (Bioorg Med Chem Lett, 2008)
